Assay results published in ChEMBL document CHEMBL1122504, “Heterocyclic Quinones. 4. A new highly cytotoxic drug: 6,7-bis(1-aziridinyl)-5,8-quinazolinedione” (1983).

Experiments:
B16 = assay: Number of survivors of B16 melanocarcinoma cell line on day 5/ number of treated mice at a dose of 1 ip injection of 10 mg/kg on Q01Dx01 treatment schedule; 10/10; type: functional, Mus musculus; conditions: route intraperitoneal
L1210 [1] = assay: MST of treated animal over control when administered at a dose of 5 mg/kg intraperitoneally on Q01Dx09 treatment schedule in L1210 cell lines; type: functional, Mus musculus; conditions: route intraperitoneal
Outline: (§1)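 L1210 leukaemia: DBA/2 mice inoculated ip with 10^5 cells on day 0, with ip drug in 0.15 M NaCl saline on the stated schedule. The read-out was median survival time in days, with toxicity taken as survivors on day 5. T/C% = treated MST/control MST × 100; >125% is considered significant.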

L1210 [2] = assay: Median survival time of L1210 cell line after a dose of 2.5 mg/kg administered intraperitoneally on Q01Dx09 treatment schedule; type: functional, Mus musculus; conditions: route intraperitoneal; outline: as §1
L1210 [3] = assay: Median survival time of L1210 cell line after a dose of 20 mg/kg administered intraperitoneally on Q01Dx01 treatment schedule; type: functional, Mus musculus; conditions: route intraperitoneal; outline: as §1
L1210 [4] = assay: MST of treated animal over control when administered at a dose of 15 mg/kg intraperitoneally on Q01Dx02 treatment schedule in L1210 cell lines; type: functional, Mus musculus; conditions: route intraperitoneal; outline: as §1
L1210 [5] = assay: MST of treated animal over control when administered at a dose of 2.5 mg/kg intraperitoneally on Q01Dx09 treatment schedule in L1210 cell lines; type: functional, Mus musculus; conditions: route intraperitoneal; outline: as §1
L1210 [6] = assay: MST of treated animal over control when administered at a dose of 20 mg/kg intraperitoneally on Q01Dx01 treatment schedule in L1210 cell lines; type: functional, Mus musculus; conditions: route intraperitoneal; outline: as §1
L1210 [7] = assay: Median survival time of L1210 cell line after a dose of 15 mg/kg administered intraperitoneally on Q01Dx02 treatment schedule; type: functional, Mus musculus; conditions: route intraperitoneal; outline: as §1
L1210 [8] = assay: Number of survivors of L1210 cell line on day 5/ number of treated mice at a dose of 1 i.p. injection of 10 mg/kg on Q01Dx01 treatment schedule; 10/10; type: functional, Mus musculus; conditions: route intraperitoneal
L1210 [9] = assay: Number of survivors of L1210 cell line on day 5/ number of treated mice at a dose of 1 i.p. injection of 20 mg/kg on Q01Dx01 treatment schedule; 10/10; type: functional, Mus musculus; conditions: route intraperitoneal
P388 [10] = assay: Number of survivors of P388 lymphocytic leukemia cell line on day 5/ number of treated mice at a dose of 1 i.v. injection of 5 mg/kg on Q01Dx01 treatment schedule; 10/10; type: functional, Mus musculus; conditions: route intravenous
P388 [11] = assay: Number of survivors of P388 lymphocytic leukemia cell line on day 5/ number of treated mice at a dose of 7po injection of 10 mg/kg on Q01Dx07 treatment schedule; 10/10; type: functional, Mus musculus
P388 [12] = assay: MST of treated animal over control when administered at a dose of 10 mg/kg perorally on Q01Dx07 treatment schedule; type: functional, Mus musculus; conditions: route oral
Outline: (§2)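 P388 leukaemia: DBA/2 mice inoculated with 10^6 cells on day 0; treatment began day 1 at the stated route and schedule. Drug was dissolved in 0.15 M NaCl saline. The read-out was median survival time (MST, days), with toxicity taken as survivors on day 5. T/C% = treated MST/control MST × 100; ≥125% is considered significant.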

P388 [13] = assay: MST of treated animal over control when administered at a dose of 2.5 mg/kg intraperitoneally on Q01Dx09 treatment schedule; type: functional, Mus musculus; conditions: route intraperitoneal; outline: as §2
P388 [14] = assay: MST of treated animal over control when administered at a dose of 5 mg/kg intraperitoneally on Q01Dx09 treatment schedule; type: functional, Mus musculus; conditions: route intraperitoneal; outline: as §2
P388 [15] = assay: Number of survivors of P388 lymphocytic leukemia cell line on day 5/ number of treated mice at a dose of 1 i.v. injection of 15 mg/kg on Q01Dx01 treatment schedule; 10/10; type: functional, Mus musculus; conditions: route intravenous
P388 [16] = assay: Number of survivors of P388 lymphocytic leukemia cell line on day 5/ number of treated mice at a dose of 7po injection of 20 mg/kg on Q01Dx07 treatment schedule; 10/10; type: functional, Mus musculus
P388 [17] = assay: Number of survivors of P388 lymphocytic leukemia cell line on day 5/ number of treated mice at a dose of 9 ip injection of 2.5 mg/kg on Q01Dx09 treatment schedule; 10/10; type: functional, Mus musculus; conditions: route intraperitoneal
P388 [18] = assay: Median survival time of P388 lymphocytic leukemia cell line after a dose of 10 mg/kg administered intraperitoneally on Q01Dx05 treatment schedule; type: functional, Mus musculus; conditions: route intraperitoneal; outline: as §2
P388 [19] = assay: Median survival time of P388 lymphocytic leukemia cell line after a dose of 10 mg/kg administered intraperitoneally on Q04Dx03 treatment schedule; type: functional, Mus musculus; conditions: route intraperitoneal; outline: as §2
P388 [20] = assay: Median survival time of P388 lymphocytic leukemia cell line after a dose of 5 mg/kg administered intraperitoneally on Q01Dx09 treatment schedule; type: functional, Mus musculus; conditions: route intraperitoneal; outline: as §2
P388 [21] = assay: Median survival time of P388 lymphocytic leukemia cell line after a dose of 15 mg/kg administered perorally on Q01Dx07 treatment schedule; type: functional, Mus musculus; conditions: route oral; outline: as §2
P388 [22] = assay: Median survival time of P388 lymphocytic leukemia cell line after a dose of 2.5 mg/kg administered intravenously on Q01Dx01 treatment schedule; type: functional, Mus musculus; conditions: route intravenous; outline: as §2
Salmonella typhimurium [23] = assay: Mutagenesis test was performed at 0.3 uM concentration in Salmonella Typhimurium TA 100; type: functional, Salmonella enterica subsp. enterica serovar Typhimurium
Outline: (§3)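 Salmonella typhimurium his auxotrophs TA98 and TA100 were tested by liquid suspension without metabolic activation. Overnight Oxoid nutrient broth cultures were subcultured, grown 2 h, then exposed to drug for 5 h. Cells were washed, resuspended to A650 2.50, and plated in top agar (0.6% agar, 0.6% NaCl). His+ revertants per plate were counted after 48 h at 37 °C; values are means of three assays.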

Salmonella typhimurium [24] = assay: Mutagenesis test was performed at 0.7 uM concentration in Salmonella Typhimurium TA 100; type: functional, Salmonella enterica subsp. enterica serovar Typhimurium; outline: as §3
Salmonella typhimurium [25] = assay: Mutagenesis test was performed at 0.7 uM concentration in Salmonella Typhimurium TA 98; type: functional, Salmonella enterica subsp. enterica serovar Typhimurium; outline: as §3
Salmonella typhimurium [26] = assay: Mutagenesis test was performed at 10 uM concentration in Salmonella Typhimurium TA 100; type: functional, Salmonella enterica subsp. enterica serovar Typhimurium; outline: as §3
Salmonella typhimurium [27] = assay: Mutagenesis test was performed at 4 uM concentration in Salmonella Typhimurium TA 98; type: functional, Salmonella enterica subsp. enterica serovar Typhimurium; outline: as §3
Salmonella typhimurium [28] = assay: Mutagenesis test was performed at 60 uM concentration in Salmonella Typhimurium TA 98; type: functional, Salmonella enterica subsp. enterica serovar Typhimurium; outline: as §3
Sarcoma-180 [29] = assay: MST of treated animal over control when administered at a dose of 10 mg/kg intraperitoneally on Q01Dx01 treatment schedule in sarcoma 180 cell lines; type: functional, Mus musculus; conditions: route intraperitoneal
Outline: (§4)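 Sarcoma 180: Swiss mice inoculated ip with 10^6 cells on day 0, with single ip injection of drug in 0.15 M NaCl saline. Median survival time was recorded in days, with toxicity taken as survivors on day 5. T/C% = treated MST/control MST × 100; >125% is considered significant.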

Sarcoma-180 [30] = assay: MST of treated animal over control when administered at a dose of 20 mg/kg intraperitoneally on Q01Dx01 treatment schedule in sarcoma 180 cell lines; type: functional, Mus musculus; conditions: route intraperitoneal; outline: as §4
Sarcoma-180 [31] = assay: Number of survivors of sarcoma 180 cell line on day 5/ number of treated mice at a dose of 1 ip injection of 10 mg/kg on Q01Dx01 treatment schedule; 10/10; type: functional, Mus musculus; conditions: route intraperitoneal
L1210 [32] = assay: Median survival time of L1210 cell line after a dose of 5 mg/kg administered intraperitoneally on Q01Dx09 treatment schedule; type: functional, Mus musculus; conditions: route intraperitoneal; outline: as §1

`O=C1C(N2CC2)=C(N2CC2)C(=O)c2ncncc21` was tested, and the “Toxicity Survivors” value (B16) was 10, the T/C (L1210 [1]) was 109% and the MST (L1210 [2]) was 9.1 days. For the same compound, the MST (L1210 [3]) was 9.4 days, the T/C (L1210 [4]) was 104% and the T/C (L1210 [5]) was 109%. For the same compound, the T/C (L1210 [6]) was 115%, the MST (L1210 [7]) was 9 days and the “Toxicity Survivors” value (L1210 [8]) was 10. The “Toxicity Survivors” value (L1210 [9]) was 10, the “Toxicity Survivors” value (P388 [10]) was 10 and the “Toxicity Survivors” value (P388 [11]) was 10. The T/C (P388 [12]) was 100%, the T/C (P388 [13]) was 128% and the T/C (P388 [14]) was 148%. For the same compound, the “Toxicity Survivors” value (P388 [15]) was 10, the “Toxicity Survivors” value (P388 [16]) was 10 and the “Toxicity Survivors” value (P388 [17]) was 10. It also gave an MST (P388 [18]) of 10.4 days, an MST (P388 [19]) of 9.9 days and an MST (P388 [20]) of 10.4 days. For the same compound, the MST (P388 [21]) was 7.6 days, the MST (P388 [22]) was 10.4 days and the Revertants/plate (Salmonella typhimurium [23]) was 76. The Revertants/plate (Salmonella typhimurium [24]) was 94, the Revertants/plate (Salmonella typhimurium [25]) was 101 and the Revertants/plate (Salmonella typhimurium [26]) was 97. It also gave a Revertants/plate (Salmonella typhimurium [27]) of 81, a Revertants/plate (Salmonella typhimurium [28]) of 1080 and a T/C (Sarcoma-180 [29]) of 109%. The T/C (Sarcoma-180 [30]) was 110%, the “Toxicity Survivors” value (Sarcoma-180 [31]) was 10 and the MST (L1210 [32]) was 9.1 days.
